Common to all, as to format: functional
Assay [1] concerns Staphylococcus aureus. Nature of the assay: Antibacterial activity against Staphylococcus aureus ATCC 29213 after 24 hrs by microtiter broth dilution method. Conditions: ATCC 29213, 24 h. A digest of the protocol: (§1)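 Compounds dissolved in DMSO and serially diluted by microtiter broth dilution following NCCLS guidance. Plates incubated at 37 °C for 24 h. MIC80 (ug/mL) taken as the lowest concentration inhibiting visible growth. Ceftazidime, cefotaxime, cefradine and sodium penicillin served as reference drugs.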
Background: Dilution methods test growth across graded concentrations, often in twofold steps.

Assay [2] relates to Pseudomonas aeruginosa. Put plainly: Antibacterial activity against Pseudomonas aeruginosa ATCC 49189 after 24 hrs by microtiter broth dilution method. As to conditions: ATCC 49189, 24 h. A digest of the protocol:
as §1

Assay [3] concerns Escherichia coli. Nature of the assay: Antibacterial activity against Escherichia coli ATCC 11303 after 24 hrs by microtiter broth dilution method. Conditions: ATCC 11303, 24 h. A digest of the protocol:
as §1

For assay [4], the system named is Staphylococcus aureus. Put plainly: Antibacterial activity against methicillin-resistant Staphylococcus aureus ATCC 700699 after 24 hrs by microtiter broth dilution method. Conditions: ATCC 700699, 24 h. A digest of the protocol: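 Compounds dissolved in DMSO and serially diluted in microtiter broth following NCCLS guidance. Plates were incubated at 37 °C for 24 h. MIC80 was read as the lowest concentration inhibiting visible growth of the organism, in µg/mL.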

Assay [5] relates to Bacillus subtilis. Nature of the assay: Antibacterial activity against Bacillus subtilis ATCC 33712 after 24 hrs by microtiter broth dilution method. As to conditions: ATCC 33712, 24 h. A digest of the protocol:
as §1

≈ marks a conversion by molar mass, not a printed value. Bounds are passed on as bounds.

Regarding `COc1ccc(-c2cc3ccc(OCCc4nc(-c5ccccc5)oc4C)cc3o2)cc1`, the MIC80 in assay [1] was > 200 µg/mL; in assay [2], > 200 µg/mL; in assay [3], > 200 µg/mL; in assay [4], > 200 µg/mL; in assay [5], 50 µg/mL (≈ 118 µM).

As for `COc1cc(/N=C/c2c(-c3ccccc3)oc3cc(OCCc4nc(-c5ccccc5)oc4C)ccc23)cc(OC)c1OC`, the MIC80 in assay [1] was 3.12 µg/mL (≈ 5.3 µM); in assay [2], > 200 µg/mL; in assay [3] it was > 200 µg/mL; in assay [4], > 200 µg/mL; in assay [5], > 200 µg/mL.

For the compound `COc1ccc(-c2cc3ccc(O)cc3o2)cc1`, the MIC80 in assay [1] was found to be 1.56 µg/mL (≈ 6.49 µM); in assay [2], 1.56 µg/mL (≈ 6.49 µM); in assay [3], 3.12 µg/mL (≈ 13 µM); in assay [4] it was 0.78 µg/mL (≈ 3.25 µM); in assay [5] it was 1.56 µg/mL (≈ 6.49 µM).

On to `Cc1ccc(-c2oc3cc(OCCc4nc(-c5ccccc5)oc4C)ccc3c2C(=O)c2ccc(C(F)(F)F)cc2)o1`, for which the MIC80 in assay [1], in assay [2], in assay [3], in assay [4] and in assay [5] was > 200 µg/mL in each case.

With `COc1cc(C(=O)c2c(-c3ccc(C)o3)oc3cc(OCCc4nc(-c5ccccc5)oc4C)ccc23)cc(OC)c1OC`, the MIC80 is 12.5 µg/mL (≈ 21.1 µM) in assay [1]; > 200 µg/mL in assay [2]; > 200 µg/mL in assay [3]; > 200 µg/mL in assay [4]; > 200 µg/mL in assay [5].

With `CC(=O)c1c(-c2ccc(C)o2)oc2cc(OCCc3nc(-c4ccccc4)oc3C)ccc12`, the MIC80 in assay [1], in assay [2], in assay [3], in assay [4] and in assay [5] was > 200 µg/mL each time.

`CO/N=C(\C(=O)N[C@@H]1C(=O)N2C(C(=O)O)=C(COC(C)=O)CS[C@H]12)c1csc(N)n1` [CEFOTAXIME]: the MIC80 is 3.12 µg/mL (≈ 6.85 µM) in assay [1], > 200 µg/mL in assay [3], 3.12 µg/mL (≈ 6.85 µM) in assay [4] and 0.78 µg/mL (≈ 1.71 µM) in assay [5].

For `CC1=C(C(=O)O)N2C(=O)[C@@H](NC(=O)[C@H](N)C3=CCC=CC3)[C@H]2SC1` [CEPHRADINE], the MIC80 is > 200 µg/mL in assay [1]; > 200 µg/mL in assay [2]; 25 µg/mL (≈ 71.5 µM) in assay [3]; > 200 µg/mL in assay [4]; 50 µg/mL (≈ 143 µM) in assay [5].

Turning to `COc1ccc(-c2oc3cc(OCCc4nc(-c5ccccc5)oc4C)ccc3c2C(=O)/C=C/c2cc(OC)c(OC)c(OC)c2)cc1`, the MIC80 in assay [1], in assay [2], in assay [3], in assay [4] and in assay [5] was > 200 µg/mL in each case.

As for `Cc1oc(-c2ccccc2)nc1CCOc1ccc2cc(-c3ccccc3)oc2c1`, the MIC80 in assay [1], in assay [2], in assay [3], in assay [4] and in assay [5] was > 200 µg/mL each time.

With `CC1(C)S[C@@H]2[C@H](NC(=O)Cc3ccccc3)C(=O)N2[C@H]1C(=O)[O-].[Na+]` [PENICILLIN G SODIUM], the MIC80 in assay [1] is 3.12 µg/mL; in assay [3] it was 0.78 µg/mL; in assay [4] it was 3.12 µg/mL; in assay [5], < 0.39 µg/mL.

Regarding `CC(C)(O/N=C(\C(=O)N[C@@H]1C(=O)N2C(C(=O)[O-])=C(C[n+]3ccccc3)CS[C@H]12)c1csc(N)n1)C(=O)O` [CEFTAZIDIME], the MIC80 was 0.78 µg/mL (≈ 1.43 µM) in assay [1]; 12.5 µg/mL (≈ 22.9 µM) in assay [2]; > 200 µg/mL in assay [3]; 12.5 µg/mL (≈ 22.9 µM) in assay [4]; 6.25 µg/mL (≈ 11.4 µM) in assay [5].

For `CC(=O)c1c(-c2ccc(C)o2)oc2cc(O)ccc12`, the MIC80 in assay [1] stood at 6.25 µg/mL (≈ 24.4 µM); in assay [2], 12.5 µg/mL (≈ 48.8 µM); in assay [3] it was 12.5 µg/mL (≈ 48.8 µM); in assay [4] it was 6.25 µg/mL (≈ 24.4 µM); in assay [5], 12.5 µg/mL (≈ 48.8 µM).

As to `Cc1ccc(-c2oc3cc(OCCc4nc(-c5ccccc5)oc4C)ccc3c2C(=O)c2ccco2)o1`, the MIC80 in assay [1], in assay [2], in assay [3], in assay [4] and in assay [5] was > 200 µg/mL throughout.

With `Cc1ccc(-c2cc3ccc(OCc4ccccc4)cc3o2)o1`, the MIC80 is > 200 µg/mL in assay [1]; > 200 µg/mL in assay [2]; > 200 µg/mL in assay [3]; 12.5 µg/mL (≈ 41.1 µM) in assay [4]; > 200 µg/mL in assay [5].

With `COc1cc(NCc2c(-c3ccccc3)oc3cc(OCCc4nc(-c5ccccc5)oc4C)ccc23)cc(OC)c1OC`, the MIC80 in assay [1], in assay [2], in assay [3], in assay [4] and in assay [5] was > 200 µg/mL throughout.

On to `c1ccc(COc2ccc3cc(-c4ccccc4)oc3c2)cc1`, for which the MIC80 is 100 µg/mL (≈ 333 µM) in assay [1]; 100 µg/mL (≈ 333 µM) in assay [2]; > 200 µg/mL in assay [3]; > 200 µg/mL in assay [4]; 100 µg/mL (≈ 333 µM) in assay [5].

For the compound `Cc1ccc(-c2cc3ccc(O)cc3o2)o1`, the MIC80 in assay [1] came to 1.56 µg/mL (≈ 7.28 µM); in assay [2], 0.78 µg/mL (≈ 3.64 µM); in assay [3] it was 3.12 µg/mL (≈ 14.6 µM); in assay [4] it was 3.12 µg/mL (≈ 14.6 µM); in assay [5] it was 1.56 µg/mL (≈ 7.28 µM).

Regarding `COc1ccc(-c2oc3cc(OCCc4nc(-c5ccccc5)oc4C)ccc3c2C(C)=O)cc1`, the MIC80 in assay [1], in assay [2], in assay [3], in assay [4] and in assay [5] was > 200 µg/mL throughout.

As to `COc1ccc(-c2cc3ccc(OCc4ccccc4)cc3o2)cc1`, the MIC80 in assay [1], in assay [2], in assay [3], in assay [4] and in assay [5] was > 200 µg/mL throughout.

On to `Oc1ccc2cc(-c3ccccc3)oc2c1`, for which the MIC80 in assay [1] was 6.25 µg/mL (≈ 29.7 µM); in assay [2], 0.78 µg/mL (≈ 3.71 µM); in assay [3], 6.25 µg/mL (≈ 29.7 µM); in assay [4], 1.56 µg/mL (≈ 7.42 µM); in assay [5], 3.12 µg/mL (≈ 14.8 µM).

A word on the MIC80: it is the lowest concentration that inhibits either 80% of growth or 80% of the strains tested, depending on the study.

The values are drawn from ChEMBL document CHEMBL2040849, “Synthesis and antimicrobial evaluation of 3-methanone-6-substituted-benzofuran derivatives” (2012).
